According to ChEMBL document CHEMBL1138253, “Cytotoxic and apoptotic activities of novel amino analogues of boswellic acids” (2007):
Active and inactive are the calls of the source. No cut-off for these calls is given here.

Tests used:
[1] = tested on: HT-29; assay: Cytotoxicity against human HT29 cells at 50 uM after 48 hrs; type: functional; settings: HT-29, 48 h
Summary of the method: (§1)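 Stock 1 × 10^-2 M in DMSO, diluted in RPMI-1640 (2 mM glutamine, pH 7.4, 10% FCS, penicillin/streptomycin). Cells grown at 37 C, 5% CO2; subconfluent cells trypsinised, >97% viable by trypan blue. Seeded at 10^5 cells/ml, grown 24 h, then exposed 48 h. TCA fixation at 4 C for 1 h, sulforhodamine B staining, Tris pH 10.4 solubilisation, OD 540 nm. Triplicate; mean of three experiments.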

[2] = Cytotoxicity against human 502713 cells at 50 uM after 48 hrs; type: functional; settings: Homo sapiens, 502713, 48 h; summary of the method: as §1
[3] = tested on: DU-145; assay: Cytotoxicity against human DU145 cells at 50 uM after 48 hrs; type: functional; settings: DU-145, 48 h; summary of the method: as §1
[4] = tested on: SW-620; assay: Cytotoxicity against human SW620 cells at 50 uM after 48 hrs; type: functional; settings: SW-620, 48 h; summary of the method: as §1
[5] = tested on: MCF7; assay: Cytotoxicity against human MCF7 cells at 50 uM after 48 hrs; type: functional; settings: MCF7, 48 h; summary of the method: as §1
[6] = Cytotoxicity against human 502713 cells at 1 uM after 48 hrs; type: functional; settings: Homo sapiens, 502713, 48 h
Summary of the method: (§2)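 SRB growth assay. DMSO stock (1 × 10^-2 M) diluted in RPMI-1640 (2 mM glutamine, pH 7.4, 10% FCS, antibiotics). Trypsinized subconfluent cells with >97% viability (trypan blue) seeded at 10^5 cells/ml and grown 24 h, then exposed to compound 48 h at 37 °C, 5% CO2. Fixed with TCA at 4 °C for 1 h, stained with 0.4% SRB, solubilized in 0.01 M Tris pH 10.4, OD read at 540 nm. Run in triplicate; mean of three experiments.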

[7] = tested on: HL-60; assay: Induction of apoptosis in human HL60 cells assessed as nucleosomal DNA fragmentation at 1 uM after 6 hrs; type: functional, cell-based
Summary of the method: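 HL-60 cells (2 × 10^6/3 ml) exposed to 1 µM compound for 6 h, with camptothecin as positive control and DMSO vehicle in untreated controls. DNA was extracted and run on 1.8% agarose gel to look for laddering.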

[8] = tested on: MCF7; assay: Cytotoxicity against human MCF7 cells at 10 uM after 48 hrs; type: functional; settings: MCF7, 48 h; summary of the method: as §2
[9] = tested on: DU-145; assay: Cytotoxicity against human DU145 cells at 10 uM after 48 hrs; type: functional; settings: DU-145, 48 h; summary of the method: as §2
[10] = tested on: COLO 205; assay: Cytotoxicity against human Colo205 cells at 1 uM after 48 hrs; type: functional; settings: COLO 205, 48 h; summary of the method: as §2
[11] = Cytotoxicity against human 502713 cells at 10 uM after 48 hrs; type: functional; settings: Homo sapiens, 502713, 48 h; summary of the method: as §2
[12] = tested on: HT-29; assay: Cytotoxicity against human HT29 cells at 10 uM after 48 hrs; type: functional; settings: HT-29, 48 h; summary of the method: as §2
[13] = tested on: DU-145; assay: Cytotoxicity against human DU145 cells at 1 uM after 48 hrs; type: functional; settings: DU-145, 48 h; summary of the method: as §2
[14] = tested on: SW-620; assay: Cytotoxicity against human SW620 cells at 1 uM after 48 hrs; type: functional; settings: SW-620, 48 h; summary of the method: as §2
[15] = tested on: SW-620; assay: Cytotoxicity against human SW620 cells at 10 uM after 48 hrs; type: functional; settings: SW-620, 48 h; summary of the method: as §2
[16] = tested on: MCF7; assay: Cytotoxicity against human MCF7 cells at 1 uM after 48 hrs; type: functional; settings: MCF7, 48 h; summary of the method: as §2

Compound | inhibition at 50 µM [1] [%] | inhibition at 50 µM [2] [%] | inhibition at 50 µM [3] [%] | inhibition at 50 µM [4] [%] | inhibition at 50 µM [5] [%] | inhibition at 1 µM [6] [%] | Activity [7] | inhibition at 10 µM [8] [%] | inhibition at 10 µM [9] [%] | inhibition at 1 µM [10] [%] | inhibition at 10 µM [11] [%] | inhibition at 10 µM [12] [%] | inhibition at 1 µM [13] [%] | inhibition at 1 µM [14] [%] | inhibition at 10 µM [15] [%] | inhibition at 1 µM [16] [%]
O=c1[nH]cc(F)c(=O)[nH]1 [FLUOROURACIL] | 36 | 25 | 31 | 41 | 20 | – | – | – | – | – | – | – | – | – | – | –
C[C@H]1[C@H](C)CC[C@]2(C)CC[C@]3(C)C(=CC(=O)[C@@H]4[C@@]5(C)CC[C@@H](O)[C@](C)(N)[C@@H]5CC[C@]43C)[C@H]12 | – | – | – | – | – | 48 | Active | 44 | 94 | 48 | 86 | 71 | 16 | 75 | 87 | 0
C[C@H]1[C@H](C)CC[C@]2(C)CC[C@]3(C)C(=CC[C@@H]4[C@@]5(C)CC[C@@H](O)[C@](C)(N)[C@@H]5CC[C@]43C)[C@H]12 | – | – | – | – | – | 35 | Active | 42 | 82 | 30 | 99 | 79 | 3 | 45 | 73 | 0
COc1cccc2c1C(=O)c1c(O)c3c(c(O)c1C2=O)C[C@@](O)(C(=O)CO)C[C@@H]3O[C@H]1C[C@H](N)[C@H](O)[C@H](C)O1 [DOXORUBICIN] | – | – | – | – | – | 5 | – | – | – | 62 | – | – | 56 | 36 | – | 74
CC(=O)O[C@@H]1CC[C@]2(C)[C@H]3C(=O)C=C4[C@@H]5[C@@H](C)[C@H](C)CC[C@]5(C)CC[C@@]4(C)[C@]3(C)CC[C@H]2[C@@]1(C)N | – | – | – | – | – | – | Active | 1 | 16 | – | 55 | 21 | – | – | 72 | –
CC(=O)O[C@@H]1CC[C@]2(C)[C@H]3CC=C4[C@@H]5[C@@H](C)[C@H](C)CC[C@]5(C)CC[C@@]4(C)[C@]3(C)CC[C@H]2[C@@]1(C)N | – | – | – | – | – | 6 | Active | 10 | 92 | 34 | 96 | 44 | 0 | 18 | 80 | 0
CC[C@@]1(O)C(=O)OCc2c1cc1n(c2=O)Cc2cc3ccccc3nc2-1 | – | – | – | – | – | – | Active | – | – | – | – | – | – | – | – | –
CCC(=O)N[C@]1(C)[C@@H]2CC[C@]3(C)[C@H](C(=O)C=C4[C@@H]5[C@@H](C)[C@H](C)CC[C@]5(C)CC[C@]43C)[C@@]2(C)CC[C@H]1OC(=O)CC | – | – | – | – | – | – | – | 4 | 0 | – | 24 | 0 | – | – | 0 | –
C[C@H]1[C@H](C)CC[C@]2(C)CC[C@]3(C)C(=CC(=O)[C@@H]4[C@@]5(C)CC[C@H](O)[C@](C)(C(=O)O)[C@@H]5CC[C@]43C)[C@H]12 | – | – | – | – | – | – | – | 16 | 3 | – | 27 | 0 | – | – | 1 | –
CCCC(=O)N[C@]1(C)[C@@H]2CC[C@]3(C)[C@H](CC=C4[C@@H]5[C@@H](C)[C@H](C)CC[C@]5(C)CC[C@]43C)[C@@]2(C)CC[C@H]1OC(=O)CCC | – | – | – | – | – | – | – | 0 | 0 | – | 7 | 0 | – | – | 0 | –
